Data: ChEMBL document CHEMBL3868590, “Quambalarine B, a Secondary Metabolite from Quambalaria cyanescens with Potential Anticancer Properties” (J Nat Prod, 2016)
Active and inactive are the calls of the source. No cut-off for these calls is given here.

Assays:
[1] = Cytotoxicity against human REH cells assessed as reduction in viable cells measured after 24 hrs by Hoechst-33258 staining-based FACS analysis; type: functional, cell-based
In short: (§1)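 Leukemic lines kept in RPMI1640 with 10% FBS, penicillin/streptomycin, 37 °C, 5% CO2. Seeded at 2 × 10^5 cells/mL and exposed 24 h to a range of compound concentrations (DMSO stock); medium and DMSO negative controls. Live fraction taken from Hoechst 33258-negative singlets by flow cytometry. EC50 from five-parameter nonlinear regression.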

[2] = Cytotoxicity against human Jurkat cells assessed as reduction in viable cells measured after 24 hrs by Hoechst-33258 staining-based FACS analysis; type: functional, cell-based; in short: as §1
Jurkat [3] = test: Cytostatic activity against human Jurkat cells assessed as population doubling level at 2 umol/L after 6 days using Burker counting chamber (reference value: 3.25); type: functional
In short: (§2)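 Cells were seeded at 2.5 × 10^5 cells/mL in DMSO-containing medium, with or without 2 μmol/L compound. Cells were counted daily in a Bürker chamber. PDL was calculated as log(Nf/N0)/log 2 over 6 days. Values are mean ± SD of three experiments, compared with DMSO controls.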

REH [4] = test: Cytostatic activity against human REH cells assessed as population doubling level at 2 umol/L after 6 days by Burker counting chamber (reference value: 3.55); type: functional; in short: as §2
Jurkat [5] = test: Cytostatic activity against eFluor670-labelled human Jurkat cells assessed as live cells at 2 umol/L measured immediately after compound addition by Hoechst-33258 staining-based FACS analysis (reference value: 98.2%); type: functional
Jurkat [6] = test: Cytostatic activity against eFluor670-labelled human Jurkat cells assessed as live cells at 2 umol/L measured on day 1 by Hoechst-33258 staining-based FACS analysis (reference value: 98.2%); type: functional
Jurkat [7] = test: Cytostatic activity against eFluor670-labelled human Jurkat cells assessed as live cells at 2 umol/L measured on day 2 by Hoechst-33258 staining-based FACS analysis (reference value: 97%); type: functional
Jurkat [8] = test: Cytostatic activity against eFluor670-labelled human Jurkat cells assessed as live cells at 2 umol/L measured on day 3 by Hoechst-33258 staining-based FACS analysis (reference value: 98.3%); type: functional
Jurkat [9] = test: Cytostatic activity against eFluor670-labelled human Jurkat cells assessed as live cells at 2 umol/L measured on day 4 by Hoechst-33258 staining-based FACS analysis (reference value: 97.3%); type: functional
Jurkat [10] = test: Cytostatic activity against eFluor670-labelled human Jurkat cells assessed as live cells at 2 umol/L measured on day 5 by Hoechst-33258 staining-based FACS analysis (reference value: 97%); type: functional
NALM-6 [11] = test: Cytostatic activity against eFluor670-labelled human NALM6 cells assessed as live cells at 2 umol/L measured on day 3 by Hoechst-33258 staining-based FACS analysis (reference value: 98.6%); type: functional
REH [12] = test: Cytostatic activity against eFluor670-labelled human REH cells assessed as live cells at 2 umol/L measured immediately after compound addition by Hoechst-33258 staining-based FACS analysis (reference value: 44.1%); type: functional
[13] = Cytotoxicity against CD14+ monocytes in human PBMC population assessed as reduction in viable cells measured after 24 hrs by Hoechst-33258 staining-based FACS analysis; type: toxicity, cell-based, Monocyte
In short: (§3)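 PBMC were isolated from blood on a Ficoll-Paque gradient and seeded at 1 × 10^5 cells/well in 400 μL RPMI1640. Cells were exposed to a range of compound concentrations for 24 h. Viable CD3+, CD14+ and CD20+ populations were measured as Hoechst 33258-negative singlets by flow cytometry. EC50 was obtained by five-parameter nonlinear regression.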

[14] = Cytotoxicity against CD14+ monocytes in human PBMC population assessed as viable cells at 15 umol/L measured after 24 hrs by Hoechst-33258 staining-based FACS analysis (reference value: 13.8%); type: toxicity, cell-based, Monocyte; conditions: read-out: Activity; in short: as §3
[15] = Cytotoxicity against CD14+ monocytes in human PBMC population assessed as viable cells at 100 umol/L measured after 24 hrs by Hoechst-33258 staining-based FACS analysis (reference value: 13.8%); type: toxicity, cell-based, Monocyte; conditions: read-out: Activity; in short: as §3
[16] = Cytotoxicity against CD3+ T-lymphocytes in human PBMC population assessed as reduction in viable cells measured after 24 hrs by Hoechst-33258 staining-based FACS analysis; type: toxicity, cell-based, T-cell; in short: as §3
[17] = Cytotoxicity against PHA/LPS-stimulated CD3-positive T-lymphocytes in eFluor670-labeled human PBMC assessed as division index at 2 umol/L administered post 18 hrs of PHA/LPS-stimulation measured after 72 hrs by Hoechst-33258 staining-based FACS analysis (reference value: 0.381); type: toxicity; conditions: t-cell, 2 µM
[18] = Cytotoxicity against PHA/LPS-stimulated CD3-positive T-lymphocytes in eFluor-670-labeled human PBMC assessed as proliferation index at 2 umol/L administered post 18 hrs of PHA/LPS-stimulation measured after 72 hrs by Hoechst-33258 staining-based FACS analysis (reference value: 1.58); type: toxicity; conditions: t-cell, 2 µM
In short: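 PBMC were labelled with 1 μmol/L CPD, stimulated with PHA (5 μg/mL) plus LPS (1 μg/mL), and seeded at 3 × 10^5 cells/well in 300 μL. Compound was added after 18 h and left for 72 h. Cells were stained with anti-CD3. Unstimulated cells set the CPD+ gate. Proliferation index, division index and % divided were calculated for CPD+CD3+ Hoechst-negative cells.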

NALM-6 [19] = test: Decrease in C-MYC mRNA level in human NALM6 cells at EC50 measured after 24 hrs by RT-qPCR analysis; type: functional, cell-based
[20] = molecular target: Myc proto-oncogene protein (Homo sapiens) (UniProt P01106); test: Inhibition of C-MYC in human NALM6 cells assessed as decrease in GLS level at EC50 measured after 24 hrs by RT-qPCR analysis; type: cell-based; conditions: NALM-6
[21] = molecular target: Myc proto-oncogene protein (Homo sapiens) (UniProt P01106); test: Inhibition of C-MYC in human REH cells assessed as decrease in PKM2 level at EC50 measured after 24 hrs by RT-qPCR analysis; type: cell-based
REH [22] = test: Inhibition of P70S6K in human REH cells assessed as decrease in C-MYC expression measured after 24 hrs by immunoblot analysis; type: cell-based
In short: (§4)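 Cells prepared as for RT-qPCR (7.5 × 10^5 cells/mL). Treated either with the line-specific EC50 concentration over a time course, or 24 h with graded concentrations up to that EC50. Cells washed with phosphatase inhibitors and lysed in RIPA; 40 μg protein per lane on SDS-PAGE, then nitrocellulose. Immunoblotted for C-MYC, P70S6K, p-P70S6K (Ser424) and actin.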

REH [23] = test: Inhibition of P70S6K in human REH cells assessed as decrease in phosphorylated P70S6K expression at EC50 by immunoblot analysis; type: cell-based; conditions: TDE = time-dependent effect; in short: as §4
REH [24] = test: Inhibition of P70S6K in human REH cells assessed as decrease in phosphorylated P70S6K expression measured after 24 hrs by immunoblot analysis; type: cell-based; in short: as §4
[25] = Cytotoxicity against human PBMC assessed as reduction in viable cells measured after 24 hrs by Hoechst-33258 staining-based FACS analysis; type: toxicity, cell-based
In short: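 Human PBMC isolated on a Ficoll-Paque gradient, seeded at 1 × 10^5 cells/well in RPMI1640. Exposed 24 h to a compound concentration range; medium and DMSO negative controls. Cells stained with Hoechst 33258 and read by flow cytometry; live-cell percentage from Hoechst-negative singlets. EC50 by five-parameter nonlinear regression.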

Chain of Myc proto-oncogene protein (Homo sapiens) (P01106 whole entry): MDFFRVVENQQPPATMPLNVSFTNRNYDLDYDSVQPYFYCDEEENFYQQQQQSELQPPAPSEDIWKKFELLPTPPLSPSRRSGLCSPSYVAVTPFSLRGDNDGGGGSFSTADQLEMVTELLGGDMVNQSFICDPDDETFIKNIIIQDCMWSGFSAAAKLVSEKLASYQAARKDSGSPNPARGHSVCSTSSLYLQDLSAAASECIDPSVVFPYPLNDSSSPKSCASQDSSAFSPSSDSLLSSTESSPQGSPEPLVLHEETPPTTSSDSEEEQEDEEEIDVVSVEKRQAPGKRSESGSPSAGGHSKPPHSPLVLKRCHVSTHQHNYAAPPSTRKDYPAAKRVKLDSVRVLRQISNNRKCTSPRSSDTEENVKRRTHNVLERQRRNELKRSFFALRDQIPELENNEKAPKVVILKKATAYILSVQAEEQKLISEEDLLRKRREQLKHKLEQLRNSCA

inhibition [20]: Active
inhibition [21]: Active
Structure (SMILES): CCCCCC(=O)C1=C(O)C(=O)c2c(O)c(O)cc(O)c2C1=O
EC50 [1]: 22 µM
EC50 [2]: 7.41 µM
Activity (Jurkat [3]): 1.64
Activity (REH [4]): 1.32
Activity (Jurkat [5]): 98.2%
Activity (Jurkat [6]): 88.4%
Activity (Jurkat [7]): 70.1%
Activity (Jurkat [8]): 69.2%
Activity (Jurkat [9]): 39.5%
Activity (Jurkat [10]): 25.5%
Activity (NALM-6 [11]): 98.1%
Activity (REH [12]): 44.1%
EC50 at 24 h [13]: 15.1 µM
viability at 24 h, 15 µM [14]: 8.1%
viability at 24 h, 100 µM [15]: 0.21%
EC50 at 24 h [16]: 65.7 µM
Activity_index [17]: 0.196
Activity_index [18]: 1.23
Activity (NALM-6 [19]): Active
inhibition (REH [22]): Dose-dependent effect
inhibition (REH [23]): Tde
inhibition (REH [24]): Dose-dependent effect
EC50 at 24 h [25]: 56.1 µM
